Bioassay records deposited in PubChem by Sanford-Burnham Center for Chemical Genomics.
STEP inh: STEP phosphatase inhibitors, primary screen, biochemical, fluorescence intensity, uHTS; Tyrosine-protein phosphatase non-receptor type 5 (Homo sapiens), P54829; 360,000 compounds, 0.25% hits; inhibition, % at 20 µM; recombinant STEP, OMFP fluorogenic substrate; AID 588621, 2011;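 active means inhibition at 20 µM, scaled per plate between control wells, above about 37%, limit read from the data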;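 further: 0% = DMSO with enzyme and substrate and 100% = substrate only without enzyme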
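medium = Bis-Tris buffer pH 6.0, 2.5 mM DTT, 0.005% Tween 20 | test system = STEP (striatal-enriched tyrosine phosphatase) enzyme, cell-free | measure = normalized % inhibition | compound dosing = 20 µM, 1% DMSO | also added = 25 µM OMFP | schedule = reaction 20 min, ambient temperature | measured by = fluorescence read at 480 nm ex / 540 nm em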
SUMO1-SIM PPI: modulators of SUMO1 protein-protein interactions, primary screen, biochemical, uHTS; Small ubiquitin-related modifier 1 (Homo sapiens), P63165; SUMO1 binding to a labelled peptide, TR-FRET, 1 h; inhibition, % at 20 µM; 360,000 compounds, 0.33% hits; AID 602429, 2012; in the data active means inhibition above about 37%
Target sequence (P63165 whole entry, looked up): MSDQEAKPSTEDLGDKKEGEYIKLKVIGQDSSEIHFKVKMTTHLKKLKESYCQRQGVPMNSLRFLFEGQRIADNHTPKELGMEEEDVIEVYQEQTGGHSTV
LMPTP inh: LMPTP phosphatase inhibitors, primary screen, biochemical, fluorescence intensity, uHTS. recombinant LMPTP-A, OMFP fluorogenic substrate. inhibition, % at 20 µM. 360,000 compounds, 0.22% hits;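 active means compounds that cut the enzyme signal by at least half of the control window in the single-dose screen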;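 further: plate controls were DMSO wells with enzyme plus substrate for no effect and substrate without enzyme for full effect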
Target sequence (P24666 whole entry, looked up): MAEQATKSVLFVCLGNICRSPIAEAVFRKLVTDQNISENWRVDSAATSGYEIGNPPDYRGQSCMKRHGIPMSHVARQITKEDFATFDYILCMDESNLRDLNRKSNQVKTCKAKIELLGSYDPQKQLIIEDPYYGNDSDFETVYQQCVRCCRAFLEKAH
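Assay system: LMPTP-A enzyme. Input: 0.625 nM LMPTP-A final. Probe or stimulus: 400 µM OMFP. Compound dosing: single 20 µM dose. Schedule: 50 min dark incubation at room temperature. Detection: fluorescence intensity of OMFP turnover product. Read-out: percent inhibition versus substrate-only and uninhibited controls. Benchmarks: no-enzyme low control, uninhibited high control.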
Scp1 inh: Scp-1 phosphatase inhibitors, primary screen, biochemical, colorimetric, uHTS; Carboxy-terminal domain RNA polymerase II polypeptide A small phosphatase 1 (Homo …; Recombinant Scp1, phosphopeptide, malachite green phosphate absorbance; inhibition, % at 20 µM; 340,000 compounds, 0.88% hits; AID 493091, 2011;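 active means inhibition above about 50% at 20 µM, limit read from the data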;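 further: plate controls were DMSO wells with enzyme for no effect and wells lacking enzyme for full effect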
Target sequence (Q9GZU7 76-261 limits assumed): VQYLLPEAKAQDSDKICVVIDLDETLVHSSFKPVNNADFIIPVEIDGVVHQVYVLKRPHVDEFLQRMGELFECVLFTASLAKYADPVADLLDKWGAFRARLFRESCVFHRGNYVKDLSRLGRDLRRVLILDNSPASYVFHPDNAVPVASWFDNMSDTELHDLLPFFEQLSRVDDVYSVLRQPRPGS
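System: SCP-1 catalytic domain; Reagent: Phospho 17-mer peptide substrate; Doses: one concentration, 20 µM, with 1.0% DMSO; Incubation: 45 min room-temperature reaction, 5 min colour, 30 min stabiliser; Signal: Phosphate-binding colour reagent, absorbance read at 630 nm.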
DNMT1 inh: human DNMT1 methyltransferase inhibitors, primary screen, biochemical, molecular beacon, fluorescence, HinP1I cleavage, uHTS. inhibition (reported as % activation of signal), % at 10 µM. AID 588458, 2011. 360,000 compounds, 0.83% hits; in the data active means inhibition above about 50%
Scp1 confirm: Scp-1 phosphatase inhibitors, retest, confirmation, biochemical, colorimetric, single concentration; 2,500 compounds, 61% hits; recombinant SCP-1 catalytic domain, phosphate release, malachite green absorbance; shares compounds with Scp1 inh; inhibition, % at 20 µM;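 further: plate controls were DMSO with enzyme for no effect and buffer wells lacking enzyme for full effect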
Scp-1 MG ctr: colorimetric readout interference by compounds, confirmation, artefact control for Scp-1 inhibitor project, biochemical, single concentration | Colorimetric interference counterscreen, malachite green absorbance 630 nm | 2,500 tested, under 10 active | apparent inhibition (interference), % at 20 µM | shares compounds with Scp1 inh;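 further: compounds added after enzyme reaction finished so only phosphate colour detection is probed; plate controls were DMSO wells with completed Scp-1 reaction for no effect and substrate wells lacking enzyme for full effect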
Scp1 DSF: Scp-1 binding by thermal shift, confirmation, orthogonal assay for Scp-1 inhibitor project, biophysical, differential scanning fluorimetry. thermal shift relative to vanadate control, % at 40 µM. shares compounds with Scp1 inh. Recombinant SCP1, Sypro Orange thermal shift Tm. 1,500 compounds, 25% hits;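 active means substances whose mean melting-temperature shift, as a percentage of the reference inhibitor's shift, reaches about 5.3%, limit read from the data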;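 further: 0% = Tm of DMSO wells and 100% = Tm with sodium orthovanadate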
Starred values were filed as active, the others as inactive; . = no result shown. Sampled rows, rich in hits. Any-hit rate of the full collection: about 1.7%.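 How the source made its calls, unless noted: active means inhibition of at least 30% at 20 µM; inactive means the rest.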

SMILES | STEP inh | SUMO1-SIM PPI | LMPTP inh | Scp1 inh | DNMT1 inh | Scp1 confirm | Scp-1 MG ctr | others
C[C@H](CO)N1C[C@H](C)[C@@H](CN(C)CC2CCCCC2)Oc2ccc(NC(=O)CCN3CCOCC3)cc2C1=O | -1 | 0 | -2 | 0 | 6 | . | .
O=C(COC(=O)c1ccc([N+](=O)[O-])o1)NCCCc1ccccc1 | 1 | -35 | -1 | 0 | -1 | . | .
O=C(O)c1ccccc1SCCS(=O)(=O)c1ccc(Cl)cc1Cl | 1 | 3 | -1 | -11 | 2 | . | .
O=C(COC(=O)CNC(=O)c1ccccc1)NCc1ccc2c(c1)OCO2 | -1 | 4 | 0 | 67* | -1 | -16 | -19
COc1ccc(CN2CCc3ccccc3C2)c(OC)c1 | 3 | 1 | -3 | -4 | 0 | . | .
O=c1c2ccccc2oc2cc(-c3ccc(CN4CCOCC4)cc3)ccc12 | 4 | -18 | 4 | 4 | -3 | . | .
O=C1/C(=C\c2ccc(O)cc2)SC(=S)N1c1cccnc1 | 34 | -13 | 25 | 98* | -1 | 16 | -13
CCc1ccc(OCc2cccc(C(=O)N/N=C\c3cnn(C)c3C)c2)cc1 | 4 | 7 | 14 | 66* | 15 | 78* | -4 | Scp1 DSF=-6
CCc1ccc(NC(=O)CCc2nc3sc4c(c3c(=O)[nH]2)CCCC4)cc1 | 1 | -2 | 2 | 7 | 21 | . | .
CCCCCc1cc(OC)cc2c1C(=O)OC(C)(C)O2 | 2 | 1 | 4 | -9 | 9 | . | .
O=C(Cc1ccc(S(=O)(=O)N2CCCC2)s1)N1CCN(c2ccccc2)CC1 | 0 | 3 | -1 | 0 | 4 | . | .
Cc1ccc(-c2ccc(CN3C(C)C(=O)N(Cc4cn(Cc5ccco5)nn4)CCS3(=O)=O)cc2)cc1 (configuration not stated) | 3 | 6 | 2 | . | -11 | . | .
CC(OC(=O)c1ccccc1C(=O)O)c1ccccc1 (configuration not stated) | 1 | -2 | -1 | 0 | -6 | . | .
O=C(Nc1ccccc1C(=O)O)c1cccc(NC(=O)c2ccccc2Br)c1 | -1 | 12 | 0 | -3 | -6 | . | .
COc1ccc(NC(=O)N(C)C[C@H]2Oc3ccc(NS(=O)(=O)c4c(C)noc4C)cc3C(=O)N([C@H](C)CO)C[C@@H]2C)cc1 | -2 | 2 | -1 | 58* | 12 | 10 | -17
CCc1nc2c(OCCC3CCCCC3)cccn2c1N(C)C(=O)c1cccs1 | 6 | 7 | 10 | . | -4 | . | .
Cc1ccc(/C=C/S(=O)(=O)NCC(=O)OCC(=O)NCc2ccccc2)cc1 | 0 | -3 | -1 | -7 | -1 | . | .
CSc1ccccc1OCc1cc(C(=O)N(C)Cc2cnccn2)no1 | 0 | 1 | -1 | -5 | 1 | . | .
Cn1c(=O)c2nc3ccccc3nc2n(C)c1=O | -2 | -30 | 0 | -5 | 4 | . | .
COCCCn1c2nc3ccccc3nc2c2c(=O)n(Cc3ccc(Cl)cc3)cnc21 | 4 | -19 | 3 | -2 | -6 | . | .
Cc1ccccc1C(=O)c1cccn1CC(=O)NCc1ccccc1Cl | -2 | 1 | 1 | 15 | -2 | . | .
Cc1cccc(NC(=O)Cn2nnc(-c3ccc(CN4CCCC4)cc3)n2)c1C | -2 | 17 | 1 | -2 | 1 | . | .
CCOc1ccccc1O[C@H](c1ccccc1)[C@H]1CNCCO1 | 2 | -12 | -1 | -9 | -4 | . | .
COCCn1c(SCC(=O)Nc2sc(C)c(C)c2C#N)nnc1-c1ccc(OC)cc1 | -3 | 0 | -1 | -9 | 2 | . | .
CCOC(=O)C(=O)Cc1cccnn1 | 3 | 43* | 6 | 75* | 66* | 44* | -23 | Scp1 DSF=12*
SMILES | STEP inh | SUMO1-SIM PPI | LMPTP inh | Scp1 inh | DNMT1 inh | Scp1 confirm | Scp-1 MG ctr | others
O=C(COn1nnc2ccc(S(=O)(=O)N3CCOCC3)cc21)NCc1cccc(Cl)c1 | 1 | 3 | 0 | . | 4 | . | .
CN(Cc1nccs1)C(=O)C1CCC(=O)N(CCCc2ccccc2)C1 (configuration not stated) | 0 | -2 | -1 | -6 | -3 | . | .
O=C(CSc1nc(-c2ccc(F)cc2)nc2ccc(F)cc12)Nc1cccc(C(=O)O)c1 | 24 | -5 | 45 | 72* | -1 | 75* | -11 | Scp1 DSF=2
O=C(NNC(=O)c1ccccc1F)c1ccc(Cl)c(S(=O)(=O)N2CCOCC2)c1 | -2 | 7 | 0 | 57* | 3 | -12 | -13
COc1ccc(NC(=O)N(C)C[C@H]2Oc3ccc(NS(=O)(=O)c4cn(C)cn4)cc3C(=O)N([C@H](C)CO)C[C@@H]2C)cc1 | -1 | 1 | -2 | 4 | 5 | . | .
COc1ccc(S(=O)(=O)Nc2ccc3c(c2)C(=O)N([C@H](C)CO)C[C@H](C)[C@@H](CN(C)C(=O)Nc2c(C)noc2C)OCCCC[C@H](C)O3)cc1 | 1 | 4 | -1 | . | 0 | . | .
C=C(C)C(=O)Nc1cccc(C2=NOC3(C2)C[C@@H](C(N)=O)N(C(=O)CCCCC)C3)c1 (some centres not stated) | . | . | . | 83* | . | 69* | -10 | Scp1 DSF=-6
CC(C)NC(=O)N(C)C[C@H]1Oc2ccc(NC(=O)c3ccncc3)cc2C(=O)N([C@H](C)CO)C[C@@H]1C | 0 | -5 | 0 | 73* | 7 | 18 | -18
CC1CCN(CC(=O)Nc2nn(-c3ccccc3)nc2C(N)=O)CC1 | -3 | 5 | -1 | -5 | 1 | . | .
